# Measured values from PubChem BioAssay AID1943 (The Scripps Research Institute Molecular Screening Center, 2009).
# Hit rate of the full screen: of about 1,600 compounds, about 500 (31%) were called active. These entries were drawn from the full list. Values without a mark were called inactive.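 The calls were made as follows: active = inhibition above the mean of all tested compounds plus 3 SD, cutoff set per campaign (cut at about 36% in these data); inactive = the rest.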
# Test system: Hepatitis C virus NS3 helicase
# Assay: HCV NS3 helicase inhibitors, retest, confirmation, biochemical, Cy5 molecular beacon fluorescence, triplicate (AID 1943)
# Settings: NS3 helicase DNA unwinding, at 10.9 µM, stronger effect = higher value
# Summary of the method: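 assay system = HCV NS3 helicase | medium = MOPS buffer pH 6.5 with MgCl2, DTT, Tween20 and BSA | compound dosing = single nominal final dose of 10.9 µM, DMSO vehicle | incubation = reads at 0 and 60 min post-ATP, 25 °C | detection = Cy5 fluorescence | read-out = % inhibition of unwinding | repeats = triplicate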
row,Structure (SMILES),inhibition
1,COc1ccc(/C=C(\NC(=O)c2ccc(OCC(C)C)cc2)C(=O)OCc2ccco2)cc1,11.2%
2,Cc1ccc(SC(CC(=O)c2ccc(C(C)(C)C)cc2)C(=O)O)cc1 (centres undefined),74.6% (active)
3,CCN(CC)CCOc1ccc2c(c1)C(=NNC(=O)c1ccccn1)c1cc(OCCN(CC)CC)ccc1-2,37.9% (active)
4,O=C1NN(c2ccccc2)C(=O)/C1=C/c1ccc(-c2cccc(C(=O)O)c2)o1,54.1% (active)
5,CN(C)c1ccc(N/C=C/C(=O)C(F)(F)F)cc1,2.03%
6,CC(=O)Nc1ccc(Nc2c3ccccc3nc3ccccc23)cc1,2.42%
7,CC(C)c1ccc(C2C(C(=O)c3ccco3)=C(O)C(=O)N2CC2CCCO2)cc1 (centres undefined),-11.7%
8,COc1ccc(/C=C/C(=O)c2cc(Br)ccc(=O)c2O)cc1,82.1% (active)
9,COC(=O)COc1ccc2c(c1C)O/C(=C\c1ccco1)C2=O,-7.55%
10,CC1=NN(c2ccc(Cl)c(C(=O)O)c2)C(=O)/C1=C/c1ccc(-c2ccccc2[N+](=O)[O-])o1,73.3% (active)
11,O=C1C=CC(=O)N1c1ccc(N2CCCCC2)cc1,-18.6%
12,COc1cc(C2C(C(=O)c3ccco3)=C(O)C(=O)N2c2cc(C)on2)ccc1OCc1ccccc1 (centres undefined),110% (active)
13,CC(=O)Oc1cccc(N2C(=O)CC(Nc3ccc(N4CCOCC4)cc3)C2=O)c1 (centres undefined),-24.2%
14,Cc1ccccc1Nc1nnc(SCC(=O)c2cc3ccccc3o2)s1,-10.8%
15,O=C(N/N=C/c1ccco1)c1csc2c1CCCC2,-9.79%
16,CCOC(=O)c1c(-c2ccccc2)oc2cc(Br)c(O)c(C=O)c12,36.3% (active)
17,CCOC(=O)c1nnn(-c2nc(OC)nc(N(C)C)n2)c1-c1ccccc1,-9.79%
18,O=[N+]([O-])c1cc(Cl)cc(/C=N/NC(=S)Nc2cc(S(=O)(=O)N3CCOCC3)ccc2Cl)c1O,94.9% (active)
19,COc1ccc(NC(=O)CSc2ccc(-c3ccco3)nn2)c(OC)c1,-10.9%
20,CS/C(=C\C(=O)c1ccco1)Nc1ccccc1Cl,-6.86%
21,CNS(=O)(=O)c1cccc(C(=O)NC2CCCc3ccccc32)c1 (centres undefined),-10.8%
22,Fc1ccc(-c2ccc(-c3nn4c(-c5ccco5)nnc4s3)o2)cc1,12%
23,O=C(c1cccc(-n2cccc2)c1)N1CCN(S(=O)(=O)c2ccc(F)cc2)CC1,-4.73%
24,COc1cccc(C(=O)CC(=O)C(=O)Nc2ccc([N+](=O)[O-])cc2C)c1,16.8%
25,Cc1ccc(C2=N/C(=C\c3ccc(OS(=O)(=O)c4ccc(C)cc4)cc3)C(=O)O2)cc1,27.4%

row,Structure (SMILES),inhibition
1,Cc1occc1C(=O)N/N=C/c1ccc(-c2cccc([N+](=O)[O-])c2)o1,-10.4%
2,COc1cc(/C=C2/C(=O)NN(c3cccc(Cl)c3)C2=O)cc(Br)c1O,57.7% (active)
3,CCSc1nsc(NC(=O)Nc2cccc(C(C)=O)c2)n1,-4.64%
4,O=C(CCCN1C(=O)/C(=C\c2ccco2)SC1=S)Nc1cccc2ccccc12,73.3% (active)
5,COCCNC(=O)Nc1ccc2nc(-c3ccco3)c(-c3ccco3)nc2c1,43.5% (active)
6,Cc1[nH]n(C(N)=S)c(=O)c1N=Nc1ccc(Cl)cc1Cl,10.9%
7,CC(C)c1ccc(Nc2nnc(SCC(=O)c3nnc(-c4ccccc4)o3)s2)cc1,89.1% (active)
8,N#C/C=C(/c1ccc(F)cc1)N1CCOCC1,-4.32%
9,Nc1ccc2nc3c(=O)[nH]c(=S)[nH]c3nc2c1,2.58%
10,Cc1nn2c(c1-c1ccccc1)N=C(c1ccco1)CC2c1ccccc1 (centres undefined),-12.4%
11,Cc1ccc(C(=O)O)cc1-c1ccc(/C=C2\SC(=O)N(CC(=O)Nc3ccc4c(c3)OCO4)C2=O)o1,63.1% (active)
12,O=C(N/N=C/c1ccc([N+](=O)[O-])o1)c1cn(-c2ccccc2)nc1-c1ccc(F)cc1,-4.3%
13,Cc1cc(O)c(C(=O)/C=C/c2c(F)c(F)c(F)c(F)c2F)c(=O)o1,69.6% (active)
14,COc1cc(C2CC(=O)N3CN(Cc4ccccc4)CSC3=C2C#N)ccc1OCc1ccccc1 (centres undefined),25%
15,Cc1ccc(S(=O)(=O)N/N=C\c2cc3c(cc2[N+](=O)[O-])OCO3)cc1,-12%
16,NS(=O)(=O)c1ccc(-c2ccc(/C=C3\SC(=O)NC3=O)o2)cc1,-18.5%
17,Cc1ccc(C(CC(=O)O)Nc2nc(N3CCCCC3)nc(N3CCCCC3)n2)cc1 (centres undefined),79% (active)
18,Brc1ccccc1C1Nc2cccc3cccc(c23)N1,-7.38%
19,O=C(CCl)NNc1cccc(Cl)n1,-2.17%
20,Cc1ccc(S(=O)(=O)NCCC(c2ccccc2)c2ccccc2)cc1C(=O)O,55.2% (active)
21,COc1ccc(OCC(=O)Nc2nnc(-c3ccco3)s2)cc1,-10.9%
22,CC(Oc1ccccc1)C(=O)Nc1oc(-c2ccco2)c(-c2ccco2)c1C#N (centres undefined),61.5% (active)
23,COc1ccccc1C1/C(=C(/O)c2ccc(OC(C)C)cc2)C(=O)C(=O)N1c1cc(C)on1 (centres undefined),-6.81%
24,COc1cccc(CNC(=O)c2nnn(CC(=O)Nc3cc(Cl)ccc3C)c2N)c1,3.98%
25,O=c1c2c(-c3ccccc3)ccnc2[nH]n1-c1ccccc1,-13.5%

row,Structure (SMILES),inhibition
1,c1ccc(CSc2nnc(-c3ccco3)c(-c3ccco3)n2)cc1,67% (active)
2,CS(=O)(=O)c1ccc2c(c1)SC1=NC(=O)/C(=C/c3ccco3)C(=N)N12,22.5%
3,CCOc1ccc(C2C3=C(CCCC3=O)N(CC(=O)O)C3=C2C(=O)CCC3)cc1,-13.6%
4,CSc1c(SCc2ccccc2)cnn(Cc2ccccc2)c1=O,-8.85%
5,Cc1ccc(OCC(=O)c2cc(C)n(Cc3ccco3)c2C)c([N+](=O)[O-])n1,-9.23%
6,CCC1C/C(=C/c2cccs2)C(=O)/C(=C/c2cccs2)C1 (centres undefined),-12.8%
7,COc1ccc(/C=C2\SC(=S)N(CCC(=O)Nc3cccc(C(=O)O)c3)C2=O)cc1OC,52.9% (active)
8,O=c1[nH]c(/C=C\c2cccc(C(F)(F)F)c2)nc(O)c1[N+](=O)[O-],-7.2%
9,O=C1N/C(=C/c2cccn2-c2ccccc2)C(=O)N1c1cccc(Cl)c1,6.32%
10,CCOc1ccc(C(C(=O)NCCOC)N(CCOC)C(=O)CCC(=O)Nc2ccccn2)cc1 (centres undefined),-12.9%
11,S=C(NCCc1ccccc1)N1CCCCC1,-9.72%
12,Cc1ccc(C)c(-n2c(SCC(=O)O)nc3sc4c(c3c2=O)CCCC4)c1,22.2%
13,Cc1cc(C)c2nc(-c3ccco3)cc(C(=O)O)c2c1,79.1% (active)
14,O=c1nc2s/c(=C\c3ccco3)c(=O)n2nc1Cc1ccccc1,-17.8%
15,Cc1ccc(-c2nn(-c3ccccc3)cc2/C=C2\SC(=S)N(CCCCCC(=O)O)C2=O)o1,84.6% (active)
16,Cc1ccc(C2Nc3cccc4cccc(c34)N2)cc1,-28.1%
17,Cc1cccc(NC(=O)c2sc3nc4c(c(-c5ccco5)c3c2N)CCC4)c1,-20.1%
18,Clc1ccccc1CSc1nnc(-c2ccco2)c(-c2ccco2)n1,72% (active)
19,CCOC(=O)C1=C(O)/C(=C/c2cc(C)n(-c3ccccc3)c2C)N=C1C,-7.36%
20,CC(=O)C1=C(O)C(=O)N(c2ccc(Br)cc2)C1c1ccc([N+](=O)[O-])cc1 (centres undefined),46.5% (active)
21,CCOC(=O)c1ccccc1N1C(=O)C2Sc3[nH]c(=O)sc3C(/C=C/c3ccccc3)C2C1=O (centres undefined),44.1% (active)
22,Cc1ccc(/C=C/C(=O)Nc2ccc([N+](=O)[O-])c(NC(=O)/C=C/c3ccc(C)o3)c2)o1,62.1% (active)
23,COc1ccc(C)cc1-n1nnnc1SCC(=O)c1cc(C)n(Cc2ccco2)c1C,6.51%
24,COc1ccccc1N1CCN(C(=O)CCS(=O)(=O)c2ccc3c(c2)NC(=O)C(C)S3)CC1 (centres undefined),-19.2%
